Columns and labels:
sigma-2 = sigma-2 (Homo sapiens, UniProt Q5BJF2); assay: Radioligand binding assay against sigma-2; conditions: for pKi ± SEM Sigma-2: displacement of [3H]-DTG, <5 = not >50% inhibition at 10 μM single concentration
Mouse liver microsomal = format: in vitro ADME; conditions: 37 °C
Procedure, shortened: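 Mouse liver microsomes (0.4 mg/mL) with NADPH in 0.5 M phosphate buffer, test compound at 10 μM. T0 samples quenched at once with 2 volumes ice-cold acetonitrile; others shaken 60 min at 37 °C, then quenched likewise. Verapamil-HCl as control. After centrifugation, parent quantified by UPLC/MS (SRM). % remaining = (60 min/0 min concentration)×100; duplicate runs, mean reported.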

sigma-1 = sigma-1 (Homo sapiens, UniProt Q99720); assay: Radioligand binding assay against sigma-1
Chain of sigma-1 (Q99720 whole entry): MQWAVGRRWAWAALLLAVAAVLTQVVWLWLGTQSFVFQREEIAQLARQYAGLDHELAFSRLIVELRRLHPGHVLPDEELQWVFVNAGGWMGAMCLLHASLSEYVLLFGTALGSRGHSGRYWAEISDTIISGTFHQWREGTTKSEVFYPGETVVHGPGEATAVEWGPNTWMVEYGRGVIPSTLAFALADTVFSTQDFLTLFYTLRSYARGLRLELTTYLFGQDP

Chain of sigma-2 (Q5BJF2 whole entry): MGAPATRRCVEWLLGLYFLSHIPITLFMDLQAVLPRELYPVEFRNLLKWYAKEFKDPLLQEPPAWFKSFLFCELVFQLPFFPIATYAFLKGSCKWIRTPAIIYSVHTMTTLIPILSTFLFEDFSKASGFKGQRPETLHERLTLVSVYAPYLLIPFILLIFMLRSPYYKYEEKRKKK

| Structure (SMILES) | activity against sigma-2 (in words) (sigma-2) | pKi ± SEM Sigma-2 (sigma-2) | also measured |
| --- | --- | --- | --- |
| O=C(c1nn(-c2ccccc2)c2c1CC(NCc1ccc(F)cc1)CC2)N1CCCCC1 (stereo not shown) [7aa, (5-((4-Fluorobenzyl)amino)-1-phenyl-4,5,6,7-tetrahydro-1H-indazol-3-yl)(piperidin-1-yl)methanone] | no activity | <5 M |  |
| O=C(c1nn(-c2ccccc2)c2c1CC(NCc1ccccc1)CC2)N1CCCCC1 (stereo not shown) [7ab, (5-(Benzylamino)-1-phenyl-4,5,6,7-tetrahydro-1H-indazol-3-yl)(piperidin-1-yl)methanone] |  |  | consumption by liver microsomes after 60 minutes (in words) (Mouse liver microsomal): nearly-completely consumed |
| O=C(c1nn(-c2ccccc2)c2c1CC(NCCc1ccc(C(F)(F)F)cc1)CC2)N1CCCCC1 (stereo not shown) [7ac, (1-Phenyl-5-((4-(trifluoromethyl)phenethyl)amino)-4,5,6,7-tetrahydro-1H-indazol-3-yl)(piperidin-1-yl)methanone] |  | <5 M |  |
| O=C(c1nn(-c2ccccc2)c2c1CC(NCCc1cccc(O)c1)CC2)N1CCCCC1 (stereo not shown) [7af, (5-((3-Hydroxyphenethyl)amino)-1-phenyl-4,5,6,7-tetrahydro-1H-indazol-3-yl)(piperidin-1-yl)methanone] |  | <5 M |  |
| O=C(c1nn(Cc2ccccc2)c2c1CC(NCCc1ccncc1)CC2)N1CCCCC1 (stereo not shown) [7ag, (1-Benzyl-5-((2-(pyridin-4-yl)ethyl)amino)-4,5,6,7-tetrahydro-1H-indazol-3-yl)(piperidin-1-yl)methanone] |  | <5 M |  |
| O=C(c1nn(Cc2ccccc2)c2c1CC(NCc1ccc(F)cc1)CC2)N1CCCCC1 (stereo not shown) [7ah, (1-Benzyl-5-((4-fluorobenzyl)amino)-4,5,6,7-tetrahydro-1H-indazol-3-yl)(piperidin-1-yl)methanone] |  | <5 M |  |
| O=C(c1c2c(nn1-c1ccccc1)CCC(NCc1ccc(F)cc1)C2)N1CCCCC1 (stereo not shown) [7ba, (5-((4-Fluorobenzyl)amino)-2-phenyl-4,5,6,7-tetrahydro-2H-indazol-3-yl)(piperidin-1-yl)methanone] |  |  | fold more potent against sigma-1 compared to N-1 regioisomer 7aa (sigma-1; N-2 vs N-1 regioisomer): over 5 fold; fold more potent against sigma-2 compared to N-1 regioisomer 7aa (sigma-2; N-2 vs N-1 regioisomer): > 60 fold; consumption by liver microsomes after 60 minutes (in words) (Mouse liver microsomal): nearly-completely consumed |
| O=C(c1c2c(nn1-c1ccccc1)CCC(NCCc1ccc(C(F)(F)F)cc1)C2)N1CCCCC1 (stereo not shown) [7bc, (2-Phenyl-5-((4-(trifluoromethyl)phenethyl)amino)-4,5,6,7-tetrahydro-2H-indazol-3-yl)(piperidin-1-yl)methanone] |  | <5 M |  |
| O=C(c1c2c(nn1-c1ccc(F)cc1)CCC(NCc1ccc(F)cc1)C2)N1CCCCC1 (stereo not shown) [7bf, (5-((4-Fluorobenzyl)amino)-2-(4-fluorophenyl)-4,5,6,7-tetrahydro-2H-indazol-3-yl)(piperidin-1-yl)methanone] |  |  | selectivity for sigma-1 against sigma-2 (sigma-1; sigma-1 over sigma-2): over 500 fold |

Further lines, with some results ahead:

| activity against sigma-2 (in words) (sigma-2) | pKi ± SEM Sigma-2 (sigma-2) | Structure (SMILES) | also measured |
| --- | --- | --- | --- |
|  | <5 M | NC(=O)c1ccc(-n2nc3c(c2C(=O)N2CCCCC2)CC(NCCc2ccccc2)CC3)cc1 (stereo not shown) [7bg, 4-(5-(Phenethylamino)-3-(piperidine-1-carbonyl)-4,5,6,7-tetrahydro-2H-indazol-2-yl)benzamide] |  |
| completely lost | <5 M | CCCn1nc(C(=O)N(C)C)c2c1CCC(OCc1ccc(F)cc1)C2 (stereo not shown) [compound 9, 5-((4-Fluorobenzyl)oxy)-N,N-dimethyl-1-propyl-4,5,6,7-tetrahydro-1H-indazole-3-carboxamide] | activity against sigma-1 (in words) (sigma-1): completely lost |
| completely lost | <5 M | CCCn1nc(C(=O)N(C)C)c2c1CCC(SCc1ccc(F)cc1)C2 (stereo not shown) [compound 11, 5-((4-Fluorobenzyl)thio)-N,N-dimethyl-1-propyl-4,5,6,7-tetrahydro-1H-indazole-3-carboxamide] | activity against sigma-1 (in words) (sigma-1): completely lost |
| complete loss of activity | <5 M | CCCn1nc(C(=O)N(C)C)c2c1CCC(NC(=O)c1ccc(F)cc1)C2 (stereo not shown) [compound 13, 5-(4-Fluorobenzamido)-N,N-dimethyl-1-propyl-4,5,6,7-tetrahydro-1H-indazole-3-carboxamide] | activity against sigma-1 (in words) (sigma-1): complete loss of activity |
| complete loss of activity | <5 M | CCCn1nc(C(=O)N(C)C)c2c1CCC(NS(=O)(=O)c1ccc(F)cc1)C2 (stereo not shown) [compound 14, 5-((4-Fluorophenyl)sulfonamido)-N,N-dimethyl-1-propyl-4,5,6,7-tetrahydro-1H-indazole-3-carboxamide] | activity against sigma-1 (in words) (sigma-1): complete loss of activity |

Source: PMC6548570 (Bioorganic & medicinal chemistry, 2019)
